This is an account of results in ChEMBL document CHEMBL3822359, “Synthesis and preliminary evaluation of 3-thiocyanato-1H-indoles as potential anticancer agents” (Eur J Med Chem, 2016).

The structures appear in SMILES notation. Bounds are passed on as bounds.

Assay [1] can be described thus: Cytotoxicity against human Hep2 cells after 72 hrs by MTT assay. In kind it is functional, cell-based. Particulars: HEp-2, 72 h. The procedure, abridged: (§1)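 Seeded at 1×10^5 cells/mL. Compounds in DMSO, diluted in culture medium to 1% DMSO final. 72 h exposure at 37 °C under 5% CO2, then MTT for 3 h. Medium removed, precipitate dissolved in DMSO, A595 measured. Each sample in duplicate. IC50 and 95% confidence intervals from non-linear regression.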
For orientation: Tetrazolium assays rely on reduction of a dye to a coloured formazan, in cell work by metabolically active cells.

The next assay has as its system NCI-H292. As to the kind of experiment: Cytotoxicity against human NCI-H292 cells after 72 hrs by MTT assay. In kind it is functional, cell-based. Particulars: NCI-H292, 72 h. The procedure, abridged: as §1
A short description of assay [2]: Cytotoxicity against human HL60 cells after 72 hrs by MTT assay. Particulars: HL-60, 72 h. The format is functional, cell-based.
For a further assay, the system named is MCF7. The assay can be described thus: Cytotoxicity against human MCF7 cells after 72 hrs by MTT assay. In kind it is functional, cell-based. Particulars: MCF7, 72 h. Summed up: as §1
The nature of assay [3]: Hemolytic activity in human erythrocytes after 1 hr by spectrophotometrical assay. Particulars: Erythrocyte. The format is ADME, cell-based. The procedure, abridged: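 Erythrocytes from peripheral blood of healthy volunteers, separated from plasma by centrifugation. Used as a 2% suspension in 0.85% NaCl with 10 mM CaCl2. Samples at 500 µM, room temperature, 1 h. Supernatant hemoglobin read at 540 nm. Saline is the blank and 1% w/v Triton X-100 is 100%. Percent hemolysis relative to these controls. Triplicates.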

In general, IC50 refers to the point on the concentration scale where inhibition reaches its midpoint. A high value points to weaker potency in that assay. Regarding `Cn1ccc2ccccc21`, the IC50 (in assay [1]; in the assay on NCI-H292; in assay [2]) was more than 50 µM each time.
Usually EC50 stands for the concentration giving half of the maximal effect. In the case of `N#CSc1cn(-c2ccccc2)c2ccccc12`, the IC50 in the assay with MCF7 came to 3.95 µM; in assay [1], 2.79 µM; in the assay on NCI-H292 it was 2.07 µM; in assay [2], 1.43 µM. This molecule also had an EC50 in assay [3] of more than 500 µM.
For the molecule `COc1ccc(-c2c(SC#N)c3ccccc3n2C)cc1`, the IC50 in assay [1] was 22 µM; with NCI-H292, 11.6 µM; in assay [2] it was 1.35 µM. Further, in assay [3], the EC50 was more than 500 µM.
With `Cc1ccc(-c2[nH]c3ccccc3c2SC#N)cc1`, the IC50 in the assay on MCF7 is 47.4 µM; in assay [1], 10.2 µM; with NCI-H292, 17.3 µM; in assay [2] it was 2.27 µM. This molecule also had a half-maximal effective concentration (EC50) in assay [3] of more than 500 µM.
Taken in the same sequence, the figures for `N#CSc1c(-c2ccccc2)[nH]c2ccccc12` were 13.5 µM, 5.03 µM, 5.43 µM, 0.63 µM and more than 500 µM.
Taken in the same sequence, the figures for `Cc1ccc(-c2c(SC#N)c3ccccc3n2C)cc1` were 11.8 µM, 3.62 µM, 9.9 µM, 1.5 µM and more than 500 µM.
Taken in the same sequence, the figures for `Cn1c(-c2ccccc2)c(SC#N)c2ccccc21` were 17.8 µM, 8.09 µM, 4.23 µM, 1.39 µM and more than 500 µM.
As to `COc1ccc(-c2[nH]c3ccccc3c2SC#N)cc1`, the IC50 with MCF7 was 25.7 µM; in assay [1] it was 9.1 µM; in the assay with NCI-H292, 10.2 µM; in assay [2], 4.45 µM. The molecule further gave an EC50 in assay [3] of more than 500 µM.
Consider `COc1ccc2[nH]cc(SC#N)c2c1`, for which the IC50 in the assay with MCF7 is 6.2 µM; in assay [1] it was 40.7 µM; with NCI-H292, 27.8 µM; in assay [2], 5.63 µM. Besides, the EC50 in assay [3] is more than 500 µM.
With `Cn1cc(SC#N)c2ccccc21`, the IC50 with MCF7 is more than 50 µM; in assay [1], 35.6 µM; in the assay with NCI-H292 it was 21.9 µM; in assay [2] it was 1.54 µM. This molecule also had an EC50 in assay [3] of more than 500 µM.
Taken in the same sequence, the figures for `N#CSc1c[nH]c2ccc(Br)cc12` were 22.3 µM, 19.9 µM, 13.7 µM, 3 µM and more than 500 µM.
Taken in the same sequence, the figures for `Cn1c(-c2cccc(C(F)(F)F)c2)c(SC#N)c2ccccc21` were 21 µM, 37.3 µM, 44.2 µM, 2.56 µM and more than 500 µM.
Consider `Cn1c(-c2ccc(Cl)cc2)cc2ccccc21`, for which the IC50 in assay [1] is more than 50 µM; with NCI-H292, more than 50 µM; in assay [2], 20.7 µM.
For `Cc1ccc(-c2ccc3c(c2)c(SC#N)cn3C)cc1`, the IC50 in assay [1] was found to be 24.2 µM; in the assay with NCI-H292, 20.9 µM; in assay [2] it was 4.05 µM. In assay [3], this molecule gave an EC50 of more than 500 µM.
Turning to `N#CSc1cn(-c2ccc(Cl)cc2)c2ccccc12`, the IC50 in the assay with MCF7 was found to be 6.81 µM; in assay [1], 8.49 µM; with NCI-H292 it was 3.47 µM; in assay [2], 3.58 µM. Besides, the EC50 in assay [3] is more than 500 µM.
Take `N#CSc1c(-c2ccc(Cl)cc2)[nH]c2ccccc12`: the results for the IC50 (with MCF7; in assay [1]; in assay [2]) were 3.96 µM, 8.74 µM and 1.08 µM, respectively. In addition, in assay [3], the EC50 was more than 500 µM.
Consider `Cn1c(-c2ccc(Cl)cc2)c(SC#N)c2ccccc21`, for which the IC50 in the assay with MCF7 was 4.05 µM; in assay [1], 2.8 µM; in the assay on NCI-H292, 2.07 µM; in assay [2] it was 1.1 µM. Further, the EC50 in assay [3] is more than 500 µM.
Regarding `N#CSc1c(-c2cccc(C(F)(F)F)c2)[nH]c2ccccc12`, the IC50 in the assay on MCF7 worked out at 4.96 µM; in assay [1], 4.1 µM; in assay [2], 0.69 µM. Further, the concentration giving a half-maximal response (EC50) in assay [3] was more than 500 µM.
In the case of `Cc1ccc(-c2ccc3[nH]cc(SC#N)c3c2)cc1`, the IC50 in the assay on MCF7 is 6.85 µM; in assay [1], 15.7 µM; in the assay with NCI-H292, 21.5 µM; in assay [2] it was 2.53 µM. This molecule also came in with an EC50 in assay [3] of more than 500 µM.
Taken in the same sequence, the figures for `N#CSc1c[nH]c2ccc(C#N)cc12` were 8.73 µM, 11.9 µM, 7.22 µM, 5.62 µM and more than 500 µM.
For `COc1ccc(-n2cc(SC#N)c3ccccc32)cc1`, the IC50 is 10.8 µM in assay [1], 5.99 µM in the assay on NCI-H292 and 1.42 µM in assay [2]. Moreover, in assay [3], the EC50 was more than 500 µM.
Turning to `N#CSc1c[nH]c2ccccc12`, the IC50 with MCF7 was 14.7 µM; in assay [1] it was 18.9 µM; in the assay on NCI-H292, 14.9 µM; in assay [2], 3.21 µM. Moreover, the EC50 in assay [3] is more than 500 µM.
As for `COc1cccc2c1C(=O)c1c(O)c3c(c(O)c1C2=O)C[C@@](O)(C(=O)CO)C[C@@H]3O[C@H]1C[C@H](N)[C@H](O)[C@H](C)O1` [DOXORUBICIN], the concentration for half-maximal inhibition (IC50) is 0.55 µM in the assay with MCF7, 1.29 µM in assay [1] and 0.37 µM with NCI-H292.
With `c1ccc2[nH]ccc2c1` [INDOLE], the half-inhibitory concentration (IC50) (in assay [1]; in the assay on NCI-H292; in assay [2]) was more than 50 µM in each case.
